Among the data in ChEMBL document CHEMBL1131235, “(R)-(+)-2-[[[3-(Morpholinomethyl)-2H-chromen-8-yl]oxy]methyl] morpholine methanesulfonate: a new selective rat 5-hydroxytryptamine1B receptor antagonist” (J Med Chem, 1998) are Ki values, retold here.

What is called Ki is the dissociation constant of the complex between target and ligand, obtained from inhibition or displacement. A low value points to a stronger hold on the target.

Bounds are passed on as bounds.

In assay [1] the target is T1, 5-hydroxytryptamine receptor 1A (Rattus norvegicus, UniProt P19327).
T1 sequence (P19327 whole entry): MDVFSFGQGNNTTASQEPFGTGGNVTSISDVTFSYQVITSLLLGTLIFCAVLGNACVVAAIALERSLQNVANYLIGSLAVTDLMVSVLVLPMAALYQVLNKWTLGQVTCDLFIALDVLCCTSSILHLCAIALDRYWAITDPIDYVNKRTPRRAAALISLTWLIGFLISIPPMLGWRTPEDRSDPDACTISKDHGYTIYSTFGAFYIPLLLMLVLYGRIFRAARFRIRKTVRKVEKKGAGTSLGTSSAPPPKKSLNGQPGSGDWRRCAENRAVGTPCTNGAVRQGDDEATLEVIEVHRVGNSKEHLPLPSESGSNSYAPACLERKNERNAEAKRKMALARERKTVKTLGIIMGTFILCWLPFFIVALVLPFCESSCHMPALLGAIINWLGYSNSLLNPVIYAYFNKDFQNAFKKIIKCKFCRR
The experiment in a line: Binding affinity against 5-hydroxytryptamine 1A receptor from rat hippocampus using [3H]8-OH-DPAT as the radioligand. The format is tissue-based. The method, boiled down: (§1)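 Binding by the Jackson et al. method. 5-HT1A used [3H]OH-DPAT on rat hippocampus. α1 used [3H]prazosin, α2 [3H]RX821002 and β [3H]dihydroalprenolol, all on rat cortex. D1 used [3H]SCH-23390 on rat striatum. D2 used [3H]raclopride on LtkhD2A cell membranes.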

Assay [2] concerns the target 5-hydroxytryptamine receptor 1B (Rattus norvegicus, UniProt P28564). The experiment in a line: Binding affinity against 5-hydroxytryptamine 1B receptor in membranes of Rat cerebral cortex. It counts as tissue-based. The gist of the method:
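Rat cerebral cortical membranes labelled with [125I]iodocyanopindolol in the presence of 60 μM isoproterenol to block β-adrenoceptor binding. Nonspecific binding was defined with 10 μM 5-HT.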

The target of assay [3] is T2, 5-hydroxytryptamine receptor 2C (Rattus norvegicus, UniProt P08909).
T2 sequence (P08909 whole entry): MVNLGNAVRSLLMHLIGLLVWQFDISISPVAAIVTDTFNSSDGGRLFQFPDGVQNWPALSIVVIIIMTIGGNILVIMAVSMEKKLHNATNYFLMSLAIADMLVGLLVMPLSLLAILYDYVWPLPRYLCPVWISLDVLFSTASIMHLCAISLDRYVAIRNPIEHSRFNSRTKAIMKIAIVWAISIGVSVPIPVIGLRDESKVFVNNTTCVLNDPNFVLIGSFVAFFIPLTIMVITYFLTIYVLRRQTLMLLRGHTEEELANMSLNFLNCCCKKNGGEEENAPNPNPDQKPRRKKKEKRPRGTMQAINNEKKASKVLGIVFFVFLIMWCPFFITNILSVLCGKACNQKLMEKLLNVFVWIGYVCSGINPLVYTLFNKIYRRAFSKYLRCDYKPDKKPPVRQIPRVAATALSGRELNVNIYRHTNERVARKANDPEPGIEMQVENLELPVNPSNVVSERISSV
Nature of the assay: Binding affinity against 5-hydroxytryptamine 2C receptor from rat cortex using [3H]mesulergine as the radioligand. It counts as tissue-based. The gist of the method:
(§2)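 Binding by the Johansson et al. method. 5-HT2A used [3H]ketanserin and 5-HT2C used [3H]mesulergine, both on rat cortex. 5-HT6 and 5-HT7 used [3H]-5-HT on CHO cell membranes expressing the rat receptors.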

The target in assay [4] is 5-hydroxytryptamine receptor 2A (Rattus norvegicus, UniProt P14842). The experiment in a line: Binding affinity against 5-hydroxytryptamine 2A receptor from rat cortex using [3H]ketanserin as the radioligand. The gist of the method:
as §2

In assay [5] the target is T3, Adrenergic receptor alpha-2 (Rattus norvegicus, UniProt P22086+P19328+P22909).
T3 sequence (P22086 whole entry): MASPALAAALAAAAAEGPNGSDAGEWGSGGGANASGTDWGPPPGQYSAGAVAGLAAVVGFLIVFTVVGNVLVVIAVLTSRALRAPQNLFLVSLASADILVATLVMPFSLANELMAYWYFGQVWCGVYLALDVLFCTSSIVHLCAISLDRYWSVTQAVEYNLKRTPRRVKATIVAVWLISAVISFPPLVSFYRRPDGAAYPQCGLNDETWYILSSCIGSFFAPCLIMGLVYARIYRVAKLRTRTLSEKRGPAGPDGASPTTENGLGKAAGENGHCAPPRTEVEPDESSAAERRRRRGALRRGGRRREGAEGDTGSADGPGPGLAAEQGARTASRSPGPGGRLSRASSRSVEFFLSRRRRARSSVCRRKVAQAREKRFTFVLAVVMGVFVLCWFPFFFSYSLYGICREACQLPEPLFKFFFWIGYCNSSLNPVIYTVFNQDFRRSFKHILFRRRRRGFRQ
T3 sequence (P19328 whole entry): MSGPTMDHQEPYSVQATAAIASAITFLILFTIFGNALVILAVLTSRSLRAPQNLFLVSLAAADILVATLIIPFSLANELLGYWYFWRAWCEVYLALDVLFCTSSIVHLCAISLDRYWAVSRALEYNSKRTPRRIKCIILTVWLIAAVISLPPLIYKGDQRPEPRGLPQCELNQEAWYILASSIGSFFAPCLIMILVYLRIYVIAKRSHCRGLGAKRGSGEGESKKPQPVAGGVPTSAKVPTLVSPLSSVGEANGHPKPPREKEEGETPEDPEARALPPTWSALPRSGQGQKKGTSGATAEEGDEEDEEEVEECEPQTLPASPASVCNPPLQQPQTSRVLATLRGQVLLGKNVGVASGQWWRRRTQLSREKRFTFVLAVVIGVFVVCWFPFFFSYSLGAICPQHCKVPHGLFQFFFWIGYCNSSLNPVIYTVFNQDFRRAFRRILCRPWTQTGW
T3 sequence (P22909 whole entry): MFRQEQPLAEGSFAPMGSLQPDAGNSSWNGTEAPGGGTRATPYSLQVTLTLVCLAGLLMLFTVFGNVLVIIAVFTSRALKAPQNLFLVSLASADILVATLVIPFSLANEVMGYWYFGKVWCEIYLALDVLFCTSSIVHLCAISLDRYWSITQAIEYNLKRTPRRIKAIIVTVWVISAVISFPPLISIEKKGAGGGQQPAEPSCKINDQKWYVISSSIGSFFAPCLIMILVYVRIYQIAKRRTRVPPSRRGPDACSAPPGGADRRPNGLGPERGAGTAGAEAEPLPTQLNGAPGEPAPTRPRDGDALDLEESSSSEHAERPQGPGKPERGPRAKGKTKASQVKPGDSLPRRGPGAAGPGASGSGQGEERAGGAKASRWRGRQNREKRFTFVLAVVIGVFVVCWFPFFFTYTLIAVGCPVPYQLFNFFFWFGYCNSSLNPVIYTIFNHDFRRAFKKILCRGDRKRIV
The experiment in a line: Binding affinity against Alpha-2 adrenergic receptor in rat cortex using [3H]RX-821002 as the radioligand. The format is tissue-based, Brain. The gist of the method:
as §1

For assay [6], the target named is D(2) dopamine receptor (Homo sapiens, UniProt P14416). The experiment in a line: Binding affinity against Dopamine receptor D2 from cell LtkhD2A membranes using [3H]raclopride as the radioligand. The method, boiled down: as §1
Chain of D(2) dopamine receptor (P14416 whole entry): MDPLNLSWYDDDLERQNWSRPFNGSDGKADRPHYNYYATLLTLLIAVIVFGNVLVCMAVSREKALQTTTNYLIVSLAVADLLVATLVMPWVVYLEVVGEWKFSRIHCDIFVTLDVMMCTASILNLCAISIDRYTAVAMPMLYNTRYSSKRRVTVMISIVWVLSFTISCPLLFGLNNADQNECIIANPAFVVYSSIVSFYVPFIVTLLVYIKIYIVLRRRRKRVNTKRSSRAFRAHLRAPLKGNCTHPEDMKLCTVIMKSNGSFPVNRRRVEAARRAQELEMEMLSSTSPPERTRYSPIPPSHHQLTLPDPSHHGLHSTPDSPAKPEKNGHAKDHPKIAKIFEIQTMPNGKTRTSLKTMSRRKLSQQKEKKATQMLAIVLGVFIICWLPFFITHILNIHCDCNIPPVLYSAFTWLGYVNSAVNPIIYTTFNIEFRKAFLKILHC

Chain of 5-hydroxytryptamine receptor 1B (P28564 whole entry): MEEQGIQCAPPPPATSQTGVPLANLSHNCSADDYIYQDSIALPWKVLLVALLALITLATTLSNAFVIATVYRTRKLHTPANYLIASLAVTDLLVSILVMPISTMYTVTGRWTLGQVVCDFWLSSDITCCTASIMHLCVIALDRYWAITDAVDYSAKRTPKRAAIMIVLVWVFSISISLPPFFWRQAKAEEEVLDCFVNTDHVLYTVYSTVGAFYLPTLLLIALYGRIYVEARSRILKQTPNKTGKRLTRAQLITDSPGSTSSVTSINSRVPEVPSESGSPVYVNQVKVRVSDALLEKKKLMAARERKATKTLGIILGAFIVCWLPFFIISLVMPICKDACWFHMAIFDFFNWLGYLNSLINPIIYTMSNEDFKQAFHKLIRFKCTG
Chain of 5-hydroxytryptamine receptor 2A (P14842 whole entry): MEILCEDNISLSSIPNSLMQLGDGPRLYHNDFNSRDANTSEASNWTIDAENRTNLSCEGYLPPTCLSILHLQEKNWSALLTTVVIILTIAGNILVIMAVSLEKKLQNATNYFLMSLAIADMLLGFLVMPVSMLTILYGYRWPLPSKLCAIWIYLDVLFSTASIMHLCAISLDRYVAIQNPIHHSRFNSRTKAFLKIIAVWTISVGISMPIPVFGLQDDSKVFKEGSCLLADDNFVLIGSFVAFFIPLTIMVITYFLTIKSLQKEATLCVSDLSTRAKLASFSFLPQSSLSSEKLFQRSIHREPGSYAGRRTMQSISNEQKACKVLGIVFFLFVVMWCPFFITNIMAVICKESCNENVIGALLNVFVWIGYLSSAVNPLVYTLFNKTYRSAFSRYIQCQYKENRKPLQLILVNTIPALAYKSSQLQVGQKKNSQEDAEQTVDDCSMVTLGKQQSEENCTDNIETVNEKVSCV

Regarding `C1=C(CN2CCOCC2)COc2c1cccc2OC[C@H]1CNCCO1.CS(=O)(=O)O`, the inhibition constant Ki in assay [1] was above 10 µM; in assay [2] it was 0.047 µM; in assay [3], above 10 µM; in assay [4] it was above 10 µM; in assay [5], above 10 µM; in assay [6], above 10 µM.

Regarding `C1=C(CN2CCOCC2)COc2c1cccc2OC[C@@H]1CNCCO1.Cl`, the inhibition constant Ki in assay [1] is above 10 µM; in assay [2], 0.275 µM; in assay [3], above 10 µM; in assay [4] it was above 10 µM; in assay [5] it was above 10 µM; in assay [6], above 10 µM.
